From paper PMC6598223 (Saudi Pharmaceutical Journal : SPJ, 2019) come the findings set out here.

Experiment [1] relates to HeLa cells. Put plainly: Alamar Blue cytotoxicity assay, HeLa. The settings on record: read-out: 24 h IC50 HeLa. In kind it is cell-based, human. In a few lines: (§1)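 Cells grown in DMEM with L-glutamine, 10% FBS and 1% penicillin–streptomycin at 37 °C, 5% CO2. They were seeded at 1 × 10^4 cells/well and grown 24 h, then given test compound dilutions in growth medium for 24 h. Alamar Blue was added (final 10 μg/ml) for 2–4 h at 37 °C, and fluorescence was read ([…]). Viability was calculated per line, and IC50s were averaged across HeLa, A549 and MDA-MB-231.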
On the technique in general: Alamar Blue is a resazurin reagent that responds to reducing activity.

Experiment [2] relates to A549 cells. The experiment in a line: Alamar Blue cytotoxicity assay, A549. In kind it is cell-based, human. In a few lines: as §1
Experiment [3] deals with MDA-MB-231 cells. The experiment in a line: Alamar Blue cytotoxicity assay, MDA-MB-231. Format: cell-based, human. The settings on record: read-out: 24 h IC50 MDA-MB-231. In a few lines:
as §1

Experiment [4] concerns HeLa, A549 and MDA-MB-231 cells. The experiment in a line: Average cytotoxicity over the tested cell lines. The note with it: Homo sapiens, 24 h, read-out: average IC50 against the tested cell lines. In kind it is cell-based. In a few lines: as §1
Experiment [5] has as its target EGFR (Homo sapiens, UniProt P00533). The experiment in a line: biochemical.
Experiment [6] concerns the target VEGFR2 (Homo sapiens, UniProt P35968). The experiment in a line: biochemical.
In experiment [7] the test system is HeLa cells. The experiment in a line: Annexin V/PI apoptosis assay. Format: cell-based, human. The settings on record: 24 h. In a few lines:
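HeLa cells were exposed to test compound at 5 or 10 μM for 24 h, with an untreated control. Apoptotic versus necrotic death was scored by annexin V/PI staining, reported as percentage of cells undergoing apoptosis.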

The subject of experiment [8] is caspase-3/7 in HeLa cells. The experiment in a line: Caspase-3/7 activity assay. In kind it is cell-based, human. The note with it: 10 μM, 24 h. In a few lines: (§2)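 HeLa cells were seeded at 1 × 10^5/well in duplicate and grown 24 h. They were then treated with test compound at 1, 5, 10 and 20 µM, with 0.1% DMSO (v/v) as control. After 24 h, activity was measured with the Caspase-Glo 3/7 (caspase-3/7), Caspase-Glo 8 (caspase-8) or Caspase-Glo 9 (caspase-9) kit.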

The test system of experiment [9] is caspase-8 in HeLa cells. Put plainly: Caspase-8 activity assay. The settings on record: 5 and 10 μM, 24 h. In kind it is cell-based, human. The method, boiled down: as §2
Experiment [10] concerns caspase-9 in HeLa cells. The experiment in a line: Caspase-9 activity assay. In kind it is cell-based, human. The note with it: 5 and 10 μM, 24 h. The method, boiled down: as §2
Experiment [11] deals with HeLa cells. The experiment in a line: ROS production. In kind it is cell-based, human. The note with it: 40 μM, 24 h. In a few lines: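 HeLa cells were treated with test compound at 10 or 40 µM for 24 h, with 0.1% DMSO (v/v) as control. Intracellular superoxide was detected with the Muse Oxidative Stress Kit, and cells were analysed on a Muse Cell Analyzer. The read-out was the percentage of cells with elevated ROS.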

Where [12] appears, read: Homo sapiens, A549, 24 h, read-out: 24 h IC50 A549, Alamar Blue, 24 h treatment.
Where [13] appears, read: read-out: 24 h IC50 A549, Alamar Blue, 24 h treatment.

Where two headings read alike, the source gives them in different places.

Chain of VEGFR2 (P35968 20-1356): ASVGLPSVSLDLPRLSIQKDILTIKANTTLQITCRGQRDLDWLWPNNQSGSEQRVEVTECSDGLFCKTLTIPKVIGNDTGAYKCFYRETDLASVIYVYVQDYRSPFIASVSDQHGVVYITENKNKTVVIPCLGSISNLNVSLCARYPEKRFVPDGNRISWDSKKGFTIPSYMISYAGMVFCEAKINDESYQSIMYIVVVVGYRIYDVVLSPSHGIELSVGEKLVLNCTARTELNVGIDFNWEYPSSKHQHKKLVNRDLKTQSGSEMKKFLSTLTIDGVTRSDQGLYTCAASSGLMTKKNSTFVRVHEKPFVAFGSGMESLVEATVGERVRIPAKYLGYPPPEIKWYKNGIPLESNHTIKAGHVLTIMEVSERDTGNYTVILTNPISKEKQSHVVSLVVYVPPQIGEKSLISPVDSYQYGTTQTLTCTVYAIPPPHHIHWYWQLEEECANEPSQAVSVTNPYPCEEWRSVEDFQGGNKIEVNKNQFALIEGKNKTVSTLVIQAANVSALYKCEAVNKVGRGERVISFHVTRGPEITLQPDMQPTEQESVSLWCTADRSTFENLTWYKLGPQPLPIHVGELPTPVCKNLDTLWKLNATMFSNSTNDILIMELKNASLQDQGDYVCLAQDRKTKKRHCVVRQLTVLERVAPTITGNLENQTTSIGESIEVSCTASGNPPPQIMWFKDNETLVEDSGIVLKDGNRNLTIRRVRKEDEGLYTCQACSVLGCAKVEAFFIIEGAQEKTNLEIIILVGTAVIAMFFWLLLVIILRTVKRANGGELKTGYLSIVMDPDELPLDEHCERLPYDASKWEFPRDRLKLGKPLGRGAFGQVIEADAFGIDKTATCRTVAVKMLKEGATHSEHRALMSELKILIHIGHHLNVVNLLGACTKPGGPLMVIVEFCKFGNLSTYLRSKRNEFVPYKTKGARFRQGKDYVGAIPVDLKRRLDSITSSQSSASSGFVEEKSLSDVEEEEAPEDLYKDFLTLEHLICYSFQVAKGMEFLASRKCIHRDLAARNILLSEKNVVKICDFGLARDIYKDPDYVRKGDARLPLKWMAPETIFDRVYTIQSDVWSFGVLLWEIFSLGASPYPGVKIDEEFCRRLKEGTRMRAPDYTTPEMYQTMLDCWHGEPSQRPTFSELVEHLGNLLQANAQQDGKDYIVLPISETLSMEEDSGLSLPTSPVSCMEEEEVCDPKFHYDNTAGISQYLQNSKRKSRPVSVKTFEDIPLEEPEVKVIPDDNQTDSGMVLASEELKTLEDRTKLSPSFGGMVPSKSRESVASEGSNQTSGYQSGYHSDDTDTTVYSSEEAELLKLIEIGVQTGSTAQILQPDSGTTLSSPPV
Chain of EGFR (P00533 25-1210): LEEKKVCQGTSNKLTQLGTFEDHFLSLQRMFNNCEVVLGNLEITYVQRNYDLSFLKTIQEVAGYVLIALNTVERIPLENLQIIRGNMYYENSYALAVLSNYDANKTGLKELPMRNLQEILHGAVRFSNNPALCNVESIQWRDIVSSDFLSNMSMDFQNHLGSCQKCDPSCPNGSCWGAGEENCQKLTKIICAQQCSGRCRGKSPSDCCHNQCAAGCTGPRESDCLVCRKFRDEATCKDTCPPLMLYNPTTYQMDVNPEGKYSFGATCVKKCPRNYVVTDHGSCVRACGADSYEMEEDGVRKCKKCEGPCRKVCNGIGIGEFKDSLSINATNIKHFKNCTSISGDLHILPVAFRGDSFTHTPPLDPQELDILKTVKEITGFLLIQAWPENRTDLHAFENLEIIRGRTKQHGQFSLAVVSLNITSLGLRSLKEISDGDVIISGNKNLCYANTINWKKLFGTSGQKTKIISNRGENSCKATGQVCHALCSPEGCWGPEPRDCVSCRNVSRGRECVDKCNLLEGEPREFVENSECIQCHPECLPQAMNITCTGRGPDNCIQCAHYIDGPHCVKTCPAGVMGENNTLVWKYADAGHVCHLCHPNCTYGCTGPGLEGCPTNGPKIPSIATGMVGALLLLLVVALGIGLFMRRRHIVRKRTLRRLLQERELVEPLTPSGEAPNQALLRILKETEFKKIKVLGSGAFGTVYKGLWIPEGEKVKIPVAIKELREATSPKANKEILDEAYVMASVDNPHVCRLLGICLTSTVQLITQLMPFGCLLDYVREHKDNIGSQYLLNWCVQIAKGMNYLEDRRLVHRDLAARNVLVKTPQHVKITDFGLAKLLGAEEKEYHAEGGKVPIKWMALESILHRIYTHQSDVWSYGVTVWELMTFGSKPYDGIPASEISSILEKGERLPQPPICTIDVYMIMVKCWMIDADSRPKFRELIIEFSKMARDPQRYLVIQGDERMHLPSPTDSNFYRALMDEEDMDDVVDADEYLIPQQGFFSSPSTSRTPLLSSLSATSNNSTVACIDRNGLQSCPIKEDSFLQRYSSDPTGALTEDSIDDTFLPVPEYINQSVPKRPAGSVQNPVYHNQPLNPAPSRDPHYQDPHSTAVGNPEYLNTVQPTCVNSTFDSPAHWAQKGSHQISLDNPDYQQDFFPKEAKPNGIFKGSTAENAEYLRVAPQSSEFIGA

By IC50 is commonly meant the concentration needed to halve the response being measured. Turning to `CCOC(=O)CN1C(=O)NC(c2ccccc2)(c2ccccc2)C1=O` [Compound 2, ethyl (5,5-diphenylhydantoin-3-yl)acetate], the IC50 came out at 241 ± 1.3 µM in experiment [1] (Homo sapiens, HeLa, 24 h); 108 ± 3.7 µM in experiment [2] (setting [12]); 263 ± 3.4 µM in [3] (Homo sapiens, MDA-MB-231, 24 h).
The matching figures for `NNC(=O)CN1C(=O)NC(c2ccccc2)(c2ccccc2)C1=O` [Compound 3, 2-(2,4-dioxo-5,5-diphenylimidazolidin-3-yl)acetohydrazide]: 236 ± 3.5 µM, 278 ± 7.5 µM and 278 ± 2 µM.
The matching figures for `O=C(CN1C(=O)NC(c2ccccc2)(c2ccccc2)C1=O)NN=Cc1ccc(Cl)cc1` [Compound 5, N'-(4-Chlorobenzylidene)-2-(2,5-dioxo-4,4-diphenylimidazolidin-1-yl)acetohydrazide]: 123 ± 2.6 µM, 157 ± 1.4 µM and 196 ± 1.7 µM.
Take `COc1ccc(C=NNC(=O)CN2C(=O)NC(c3ccccc3)(c3ccccc3)C2=O)cc1OC` [Compound 8, N′-(3,4-Dimethoxybenzylidene)-2-(2,5-dioxo-4,4-diphenylimidazolidin-1-yl)acetohydrazide]: the IC50 in experiment [1] (Homo sapiens, HeLa, 24 h) worked out at 60 ± 3.3 µM; in experiment [2] (setting [12]) it was 162 ± 2.3 µM; in experiment [3] (Homo sapiens, MDA-MB-231, 24 h), 154 ± 1.1 µM.
The matching figures for `COc1cc(C=NNC(=O)CN2C(=O)NC(c3ccccc3)(c3ccccc3)C2=O)ccc1O` [Compound 9, 2-(2,5-Dioxo-4,4-diphenylimidazolidin-1-yl)-N′-(4-hydroxy-3-methoxybenzylidene)acetohydrazide]: 50 ± 1 µM, 175 ± 4.3 µM and 136 ± 3.9 µM.
The matching figures for `O=C(CN1C(=O)NC(c2ccccc2)(c2ccccc2)C1=O)NN=Cc1ccc2c(c1)OCO2` [Compound 10, N′-(Benzo[d][1,3]dioxol-5-ylmethylene)-2-(2,5-dioxo-4,4-diphenylimidazolidin-1-yl)acetohydrazide]: 113 ± 0.9 µM, 267 ± 6 µM and 200 ± 4.1 µM.
`COc1cc(C=NNC(=O)CN2C(=O)NC(c3ccccc3)(c3ccccc3)C2=O)cc(OC)c1OC` [Compound 11, 2-(2,5-Dioxo-4,4-diphenylimidazolidin-1-yl)-N′-(3,4,5-trimethoxybenzylidene)acetohydrazide]: the IC50 was 53 ± 2.1 µM in [1] (Homo sapiens, HeLa, 24 h); 170 ± 4.2 µM in experiment [2] (setting [12]); 133 ± 0.7 µM in experiment [3] (Homo sapiens, MDA-MB-231, 24 h).
Turning to `COc1cc(OC)c(OC)cc1C=NNC(=O)CN1C(=O)NC(c2ccccc2)(c2ccccc2)C1=O` [Compound 12], the IC50 was 39 ± 3.1 µM in [1] (Alamar Blue, 24 h treatment); 116 ± 1.3 µM in experiment [2] (setting [13]); greater than 350 µM in experiment [3] (Alamar Blue, 24 h treatment).
For `O=C(CN1C(=O)NC(c2ccccc2)(c2ccccc2)C1=O)NN=Cc1c[nH]c2ccccc12` [Compound 13, N′-((1H-indol-3-yl)methylene)-2-(2,5-dioxo-4,4-diphenylimidazolidin-1-yl)acetohydrazide], the IC50 in experiment [1] (Homo sapiens, HeLa, 24 h) came to 10 ± 2.1 µM; in [2] (setting [12]), 160 ± 0.8 µM; in experiment [3] (Homo sapiens, MDA-MB-231, 24 h), 156 ± 3.1 µM; in experiment [4], 109 µM; in [5], 0.1 ± 0.02 µM; in experiment [6] it was 0.47 ± 0.09 µM.
For `O=C(CN1C(=O)NC(c2ccccc2)(c2ccccc2)C1=O)NN=C1C(=O)Nc2ccccc21` [Compound 14, 2-(2,5-Dioxo-4,4-diphenylimidazolidin-1-yl)-N′-(2-oxoindolin-3-ylidene)acetohydrazide], the IC50 was 30 ± 2.6 µM in experiment [1] (Homo sapiens, HeLa, 24 h); 116 ± 1.6 µM in experiment [2] (setting [12]); 123 ± 0.8 µM in [3] (Homo sapiens, MDA-MB-231, 24 h).
The matching figures for `O=C(CN1C(=O)NC(c2ccccc2)(c2ccccc2)C1=O)NN=C1C(=O)Nc2ccc(Cl)cc21` [Compound 15, N′-(5-Chloro-2-oxoindolin-3-ylidene)-2-(2,5-dioxo-4,4-diphenylimidazolidin-1-yl)acetohydrazide]: 53 ± 2.2 µM, 72 ± 3 µM and 311 ± 5.5 µM.
In the case of `O=C(CN1C(=O)NC(c2ccccc2)(c2ccccc2)C1=O)NN=C1C(=O)Nc2ccc(F)cc21` [Compound 16, 2-(2,5-Dioxo-4,4-diphenylimidazolidin-1-yl)-N′-(5-fluoro-2-oxoindolin-3-ylidene)acetohydrazide], the half-inhibitory concentration (IC50) in [1] (Homo sapiens, HeLa, 24 h) came to 18.5 ± 1.6 µM; in experiment [2] (setting [12]) it was 95 ± 1 µM; in [3] (Homo sapiens, MDA-MB-231, 24 h) it was 64 ± 0.6 µM; in experiment [4], 59 µM; in [5] it was 6.17 ± 0.22 µM; in experiment [6] it was 0.09 ± 0.01 µM. Further, the results for the “percentage of apoptotic cells” value in experiment [7] (5 μM) and in experiment [7] (10 μM) were 48.6% and 63.4%, respectively. In addition, the “change of caspase-3/7 activity” value in experiment [8] is “approximately 40%”. In addition, in experiment [9], the “change of caspase-8 activity” value is “no significant changes”. The “change of caspase-9 activity” value in experiment [10] was “no significant changes”. In experiment [11], the “cells with increased level of ROS production” value came to 37.7%.
Regarding `O=C(CN1C(=O)NC(c2ccccc2)(c2ccccc2)C1=O)NN=C1C(=O)Nc2ccc(Br)cc21` [Compound 17, N′-(5-Bromo-2-oxoindolin-3-ylidene)-2-(2,5-dioxo-4,4-diphenylimidazolidin-1-yl)acetohydrazide], the half-maximal inhibitory concentration (IC50) in [1] (Homo sapiens, HeLa, 24 h) was 29 ± 1.7 µM; in experiment [2] (setting [12]) it was 77 ± 1.5 µM; in experiment [3] (Homo sapiens, MDA-MB-231, 24 h), 138 ± 2.6 µM; in [4] it was 81 µM.
Turning to `O=C(CN1C(=O)NC(c2ccccc2)(c2ccccc2)C1=O)NN=C1C(=O)Nc2ccc([N+](=O)[O-])cc21` [Compound 18, 2-(2,5-Dioxo-4,4-diphenylimidazolidin-1-yl)-N′-(5-nitro-2-oxoindolin-3-ylidene)acetohydrazide], the IC50 is 30 ± 1.2 µM in [1] (Homo sapiens, HeLa, 24 h); 229 ± 5.2 µM in [2] (setting [12]); 80 ± 0.7 µM in experiment [3] (Homo sapiens, MDA-MB-231, 24 h); 113 µM in experiment [4]; 0.37 ± 0.01 µM in experiment [5]; 2.52 ± 0.09 µM in experiment [6].
On to `COc1ccc2c(c1)C(=NNC(=O)CN1C(=O)NC(c3ccccc3)(c3ccccc3)C1=O)C(=O)N2` [Compound 19, 2-(2,5-Dioxo-4,4-diphenylimidazolidin-1-yl)-N′-(5-methoxy-2-oxoindolin-3-ylidene)acetohydrazide], for which the IC50 was 118 ± 1.3 µM in experiment [1] (Homo sapiens, HeLa, 24 h); 170 ± 2.2 µM in experiment [2] (setting [12]); 174 ± 2.9 µM in experiment [3] (Homo sapiens, MDA-MB-231, 24 h).
Consider `CC(=O)O[C@@]12CO[C@@H]1C[C@H](O)[C@@]1(C)C(=O)[C@H](O)C3=C(C)[C@@H](OC(=O)[C@H](O)[C@@H](NC(=O)OC(C)(C)C)c4ccccc4)C[C@@](O)([C@@H](OC(=O)c4ccccc4)[C@H]21)C3(C)C` [Docetaxel, reference compound], for which the IC50 in experiment [1] (Homo sapiens, HeLa, 24 h) turned out to be 100 ± 3.8 µM; in experiment [2] (setting [12]), 100 µM; in experiment [2] (setting [13]), 50 ± 1.3 µM; in [3] (Homo sapiens, MDA-MB-231, 24 h), 100 ± 2.2 µM; in experiment [4], 83 µM.
